The values that follow come from ChEMBL document CHEMBL1155641, “Cytotoxic cembrenolides and steroids from the formosan soft coral Sarcophyton crassocaule” (2000).

Holding throughout (type): functional
Holding throughout (conditions): read-out: ED50 (the source's name)

The test system of one test is P388. Briefly: Cytotoxicity against mouse P388 cells. In outline: (§1)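 Human KB epidermoid carcinoma and mouse P-388 lymphocytic leukemia cells came from an academic laboratory (University of Illinois at Chicago). Cytotoxicity assay run per a previously described procedure.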
The subject of the next test is KB. Description: Cytotoxicity against human KB cells. The essentials:
as §1

The next test has as its system A549. Briefly: Cytotoxicity against human A549 cells. The essentials: (§2)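 Human A549 lung adenocarcinoma and HT-29 colon adenocarcinoma cell lines from the American Type Culture Collection. Cytotoxicity assay run per a previously described procedure.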
Another test relates to HT-29. Briefly: Cytotoxicity against human HT29 cells. In outline: as §2

In brackets after ≈: the same amount, converted by molar mass.

On to `C=C1C(=O)O[C@H]2[C@H]1C[C@@H]1O[C@@]1(C)CC/C=C(\C)CC/C=C(\C)[C@@H]2OC(C)=O`, for which the EC50 in the test on P388 came to 0.38 µg/mL (≈ 1.01 µM); with KB, 7.39 µg/mL (≈ 19.7 µM); in the test on A549 it was 4.66 µg/mL (≈ 12.4 µM); in the test on HT-29, 5.67 µg/mL (≈ 15.1 µM).
The corresponding values for `CC(C)[C@@H](C)CC[C@@H](C)[C@H]1CC[C@H]2[C@@H]3C[C@@H](O)[C@@]4(O)C[C@@H](O)CC[C@]4(C)[C@H]3CC[C@]12C` are 0.14 µg/mL (≈ 0.322 µM), 5.38 µg/mL (≈ 12.4 µM), 6.26 µg/mL (≈ 14.4 µM) and 8.35 µg/mL (≈ 19.2 µM).
The corresponding values for `C=C1C(=O)O[C@@H]2C/C(C)=C/CC/C(C)=C/CC[C@]3(C)O[C@H]3C[C@@H]12` [SARCOCRASSOLIDE] are 0.16 µg/mL (≈ 0.506 µM), 9.15 µg/mL (≈ 28.9 µM), 8.31 µg/mL (≈ 26.3 µM) and 7.55 µg/mL (≈ 23.9 µM).
In the case of `C=C1C(=O)O[C@H]2/C=C(\C)CC[C@H](OC(C)=O)[C@@]3(C)CC[C@H](OO3)/C(C)=C\C[C@@H]12` [DENTICULATOLIDE], the EC50 came to 0.15 µg/mL (≈ 0.384 µM) in the test on P388, 6.29 µg/mL (≈ 16.1 µM) in the test with KB, 6.46 µg/mL (≈ 16.5 µM) in the test on A549 and 5.78 µg/mL (≈ 14.8 µM) in the test with HT-29.
The corresponding values for `CC(=O)OC(C)(C)[C@H](C)CC[C@@H](C)[C@H]1CC[C@H]2[C@@H]3C[C@@H](O)[C@@]4(O)C[C@@H](O)CC[C@]4(C)[C@H]3CC[C@]12C` are 3.96 µg/mL (≈ 8.04 µM), 26.8 µg/mL (≈ 54.5 µM), 22.4 µg/mL (≈ 45.5 µM) and 4.32 µg/mL (≈ 8.77 µM).
